This is a sample that favours compounds with a hit; in the whole collection about 1.2% have one here.
TDP2 absorb: human TDP2 enzyme inhibitors, primary screen, biochemical, epi absorbance, recombinant enzyme; T5PNP hydrolysis, p-nitrophenol absorbance 415 nm; 0.34% of 370,000 active; inhibition, % at 12.8 µM; Tyrosyl-DNA phosphodiesterase 2 (Homo sapiens), O95551;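 active = inhibition above the mean of all tested compounds plus 3 SD, set per campaign, cut at about 25% in these data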
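System – recombinant human TDP2 · Quantity – TDP2 enzyme at 120 nM final · Doses – single concentration, 12.8 µM nominal, with 1% DMSO · Incubation – 2 h at 37 °C · Measured by – epi absorbance of p-nitrophenol freed from T5PNP by hydrolysis · Read-out – % inhibition relative to enzyme-containing and enzyme-free wells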
Fh CTSL1 inh: Fasciola hepatica cathepsin L1 inhibitors, primary screen, counter-screen for PFM18AAP inhibitor project, biochemical, QFRET, fluorogenic peptide substrate. recombinant F. hepatica cathepsin L1, Z-Leu-Arg-MCA fluorescence. inhibition, % at 5.96 µM. 0.49% of 300,000 active. AID 1906, 2009;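 active = inhibition above the mean of all tested compounds plus 3 SD, set per screening campaign, cut at about 17% in these data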
NSD2 inh: NSD2 histone methyltransferase inhibitors, primary screen, biochemical, AlphaScreen, single concentration, set 2; Histone-lysine N-methyltransferase NSD2 (Homo sapiens), O96028; NSD2 peptide methylation, 120 min; inhibition, % at 12.5 µM; 0.54% of 310,000 active; AID 743445, 2014; in the data active = inhibition above about 50%
UBC9 SUMO inh: inhibitors of in vitro SUMOylation cascade, primary screen, biochemical, HTRF, uHTS; SUMO-conjugating enzyme UBC9 (Homo sapiens), P63279; inhibition, % at 35 µM; HTRF SUMOylation assay, SAE1/SAE2 + UBC9; 0.36% of 290,000 active; in the data active = inhibition above about 50%, passing the limit was not always enough
Target sequence (P63279 whole entry, looked up): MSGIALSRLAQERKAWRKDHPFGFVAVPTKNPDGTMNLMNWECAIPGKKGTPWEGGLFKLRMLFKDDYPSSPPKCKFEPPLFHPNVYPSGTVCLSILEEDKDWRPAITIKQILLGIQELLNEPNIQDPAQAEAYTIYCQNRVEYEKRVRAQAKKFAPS
TDP2 confirm: human TDP2 enzyme inhibitors, retest, confirmation, biochemical, epi absorbance, recombinant enzyme; shares compounds with TDP2 absorb; absorbance read-out; inhibition, % at 12.8 µM; 22% of 1,100 active; in the data active = inhibition above about 25%
Of the large screens only hits and unclear results are named; the others gave an inactive call (follow-up assays come after a bar, where shown).

CC1(C(=O)NS(=O)(=O)c2ccc(Cl)cc2)CCN1C(=O)C1(c2ccc(Cl)cc2)CCC1 (configuration not stated)	none (no result: Fh CTSL1 inh, UBC9 SUMO inh)
COc1ccc(COC(=O)c2cccc(S(=O)(=O)N3CCN(C(C)=O)CC3)c2)cc1F	TDP2 absorb 25 (no result: UBC9 SUMO inh) | TDP2 confirm inactive
COc1ccc(-c2oc(NC(=O)CSc3ncn[nH]3)c(C#N)c2-c2ccc(OC)cc2)cc1	none (no result: TDP2 absorb)
O=C(Cn1cc(COc2ccc(Cl)c(Cl)c2)nn1)NS(=O)(=O)c1ccccc1C(F)(F)F	none (no result: Fh CTSL1 inh, UBC9 SUMO inh)
O=C1NC(=O)C(=Cc2ccccc2[N+](=O)[O-])S1	TDP2 absorb 25 (no result: Fh CTSL1 inh, UBC9 SUMO inh) | TDP2 confirm 44
Cc1[nH][nH]c(=O)c1C(c1cc2c(cc1Br)OCO2)c1c(C)[nH][nH]c1=O	none
CCOC(=O)N1C(=O)C[C@](Sc2ccc(OC)cc2)(C(=O)N2CCCC2)[C@H]1c1ccc(OC)cc1	none (no result: Fh CTSL1 inh, NSD2 inh, UBC9 SUMO inh)
CN(C)c1ccc(N/C=C/C(=O)C(C)(C)C)cc1	TDP2 absorb 55 | TDP2 confirm inactive
Nn1cnnc1N/N=C/c1cccc(Cl)c1Cl	TDP2 absorb 75 (no result: Fh CTSL1 inh) | TDP2 confirm inactive
COc1ccc(N2CCN(CC(=O)N3c4ccccc4CC3C)CC2)cc1 (configuration not stated)	TDP2 absorb 26 | TDP2 confirm inactive
Nc1ccc2nc(-c3ccc(Cl)cc3)[nH]c2c1	none (no result: NSD2 inh)
CC1=NN(c2ccccc2)C(=O)C1	TDP2 absorb 66 (no result: NSD2 inh) | TDP2 confirm inactive
CC1=NN(c2ccccc2)C(=O)C1N=Nc1ccc(N)cc1 (configuration not stated)	TDP2 absorb 29 | TDP2 confirm inactive
COc1ccc(CNc2nc3nc(-c4ccccc4)cc(=O)n3[nH]2)cc1OC	TDP2 absorb 33 | TDP2 confirm inactive
COc1cc2c(cc1OC)C(c1ccccc1)N(Cc1ccc(S(=O)(=O)NC(=O)c3ccco3)cc1)CC2 (configuration not stated)	none (no result: Fh CTSL1 inh, NSD2 inh, UBC9 SUMO inh)
Cc1ccccc1Cn1c(C)c(C(=O)NCc2ccc(Cl)c(Cl)c2)sc1=O	none (no result: Fh CTSL1 inh, NSD2 inh, UBC9 SUMO inh)
Nn1cnnc1N/N=C/c1ccc(F)cc1	TDP2 absorb 64 | TDP2 confirm inactive
COc1ccc(CCNCC(=O)Nc2ccc(C)c(S(=O)(=O)N(C)C)c2)cc1OC	TDP2 absorb 32 | TDP2 confirm inactive
Fc1ccc(/C=N/Nc2nn[nH]n2)cc1	none
CCCCN1C(=O)/C(=C2\SC(N3CCCCC3)=NC2=O)c2ccccc21	none
O=C1C(N2CCOCC2)=C(n2nnc3ccccc32)C(=O)c2ccccc21	TDP2 absorb 50, Fh CTSL1 inh 81, NSD2 inh 117 | TDP2 confirm 64
CCOc1ccc(CCNC(=O)C2CC(=O)N(CCc3ccc(OC)c(OC)c3)C2)cc1OCC (configuration not stated)	TDP2 absorb 25 (no result: UBC9 SUMO inh) | TDP2 confirm inactive
O=c1cc(-c2ccc(Br)cc2)[nH][nH]1	TDP2 absorb 51 | TDP2 confirm inactive
O=c1cc(-c2ccc(F)cc2)[nH][nH]1	TDP2 absorb 55 | TDP2 confirm inactive
COc1ccc(S(=O)(=O)NCC2CCCO2)cc1Cl (configuration not stated)	none
Cc1cc2nc(C3CCCCC3)c(CC(C)(C)C)n2c(C)c1Br	none (no result: Fh CTSL1 inh, NSD2 inh, UBC9 SUMO inh)
COc1ccc(Cl)cc1-c1noc([C@@H]2O[C@H](CO)[C@@H](O)[C@H]2O)n1	none (no result: Fh CTSL1 inh, UBC9 SUMO inh)
Cc1ccc(S(=O)(=O)NCc2cccnc2)cc1C	none
Cc1[nH]c2ccccc2c1C(=O)CN1C(=O)C(=O)N(C2CCCC2)C1=O	TDP2 absorb 26 | TDP2 confirm inactive
Cc1ccc(/C=N/Nc2nncn2N)cc1	TDP2 absorb 78 | TDP2 confirm inactive
Cc1ccc(NC(=O)Cc2nnc(SCC(=O)Nc3nncs3)n2C)c(C)c1	TDP2 absorb 29 | TDP2 confirm inactive
CC1=NN(c2ccc(Cl)cc2)C(=O)C1	TDP2 absorb 58 | TDP2 confirm inactive
CC1=NN(Cc2ccccc2)C(=O)C1	TDP2 absorb 58 | TDP2 confirm inactive
